ABCB1 block – human ABCB1 inhibition, ABCG2 as counter-screen | P08183 | CCRF-Adr cells, JC-1 efflux, flow cytometry | inhibition, % at 6.6 µM | 0.067% of 190,000 active; in the data active = inhibition above about 40%;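 also: 0% = vehicle and 100% = reference inhibitor; higher value means more JC-1 retained so stronger ABCB1 efflux block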
EP2 mod – modulates human prostaglandin E2 receptor EP2 signaling; 0.83% of 260,000 active; induction, % at 25 µM; EP2-expressing cells, cAMP HTRF FRET, PGE2 co-stimulation;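 active = compounds whose cAMP rise, as percent of the full-agonist control response, exceeds 60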;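 also: rat C6 glioma line stably carrying human EP2 under a CMV promoter; the protocol text gives 20 µM as final concentration; 100% = response of wells given 1 µM PGE2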
EP2 antag – inhibitors of human EP2 prostaglandin E2 receptor; inhibition, % at 25 µM; 0.52% of 260,000 active; C6 glioma cells expressing human EP2, cAMP TR-FRET; cells stimulated with saturating PGE2;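 active = percent inhibition above 40 after rounding to a whole number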;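 also: rat C6 glioma host cells with rolipram phosphodiesterase inhibitor present; the protocol text gives 20 µM as final concentration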
ABCG2 block – blocks JC-1 efflux by human ABCG2 transporter | IgMXP3 cells, flow cytometry | inhibition, % at 6.6 µM | 0.1% of 190,000 active | AID 1325;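 active = inhibition above 80%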;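 also: 0% = DMSO and 100% = nicardipine control wells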
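Read-out basis: Efflux inhibition in percent versus controls | Test system: ABCG2 IgMXP3 and barcoded ABCB1 CCRF-Adr cell mix | Quantity: 3 million cells/mL in well | Schedule: 10 min at 25 °C | Control set: Nicardipine as high control, DMSO as low control | Reagent: JC-1 as fluorescent efflux pump substrate | Signal: Flow cytometry of retained JC-1 fluorescence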
RBBP9 inhibitor – inhibitors of human serine hydrolase RBBP9; recombinant RBBP9, FP-Rh probe fluorescence polarization; inhibition, % at 7.94 µM; 0.2% of 220,000 active;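 active = inhibition above the campaign mean of all tested compounds plus 3 SD, cut at about 14% in these data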;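 also: plate controls were DMSO wells with RBBP9 for no effect and wells lacking RBBP9 protein for full effect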
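Measured by: FP readout at 525/598 nm; material: recombinant human RBBP9; also added: Serine-hydrolase probe FP-Rh, 375 nM pre-mixing; medium: Tris buffer pH 8.0, NaCl, Pluronic; replication: one well per compound; doses: one concentration, 7.94 µM nominal, 0.794% DMSO; timing: preincubation 30 min plus labeling 45 min at 25 °C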
Active calls of the source: *; / = no result shown; ! = a repeat was not active. Compounds with a hit are over-represented: about 1.5% of the library has one in this group of screens.

SMILES	ABCB1 block	EP2 mod	EP2 antag	ABCG2 block	RBBP9 inhibitor
OCc1ccncc1.OCc1ccncc1.[Cl][Pt]([Cl])([Cl])[Cl]	/	-14.4	69.0*	/	/
N#CC1(Nc2ccc(-c3ccc(NC4(C#N)CCCC4)cc3)cc2)CCCC1	/	-18.6	54.6*	/	/
C=C(C)Cn1c(SCc2ccc(Cl)cc2)nc2c1c(=O)n(C)c(=O)n2C	/	80.1*	5.5	/	/
CCCC(c1nnnn1Cc1ccc2c(c1)OCO2)N1CCN(c2ccccc2F)CC1 (configuration not stated)	/	23.7	10.8	/	/
CCC(CN1CCOCC1)NC(=O)Cc1sc(C)nc1-c1ccccc1 (configuration not stated)	/	-42.3	5.0	/	/
COc1ccc(C(=O)Cn2nc(C)n3c(cc4ccsc43)c2=O)cc1	/	14.3	/	/	/
Cc1cc(=O)oc2c(CN(C)Cc3ccccc3)c(O)ccc12	0.2	22.2	/	0.7	0.9
CC(C)c1nc2ccccc2c2nnc(SCC(=O)Nc3nc4c(s3)CCCC4)n12	/	64.0*	15.6	/	/
O=[N+]([O-])c1cccc(/C=C/c2nc3ccc([N+](=O)[O-])cc3[nH]2)c1	0.2	-45.9	44.2*	2.1	-4.2
CN(C)S(=O)(=O)c1ccc(NC(=O)c2ccco2)cc1	/	-42.5	7.4	/	/
CN(C)Cc1ccccc1Sc1ccccc1Br	0.4	32.8	10.6	0.3	-7.6
COc1ccc2c(c1)CCc1c(-c3noc4c3CCc3cc(OC)ccc3-4)noc1-2	/	-6.5	45.0*	/	/
O=C1Nc2ccccc2C1=Nc1ccc(S(=O)(=O)Nc2nccs2)cc1	/	-18.7	46.0*!	/	-7.0
Cc1ccc(S(=O)(=O)C2CS(=O)(=O)CC2O)cc1 (configuration not stated)	0.2	5.6	8.9	0.8	-10.4
Cc1cccc2cc(C#N)c(NC3CCCCC3)nc12	/	78.1*	14.8	/	/
CCOCC(=O)Nc1ccccc1C(=O)N1CCOCC1	0.4	14.7	5.4	3.7	0.3
O=Cc1ccc(OCc2cccc(C(F)(F)F)c2)cc1O	0.0	62.7*	6.0	0.9	-6.6
Cc1ccc(C)c2[nH]c(=O)c(C(c3nnnn3CCc3ccccc3)N3CCCCC3)cc12 (configuration not stated)	/	84.6*	10.8	/	/
COCc1nnc(NC(=O)COc2ccc(Cl)cc2Cl)s1	/	-13.3	7.2	/	/
COCCn1nnnc1C(c1ccc(OC)cc1OC)N1CCN(c2nc3ccccc3s2)CC1 (configuration not stated)	/	2.9	21.3	/	/
CCCn1c(SCC(=O)Nc2ccccc2N2CCOCC2)nnc1-c1ccoc1C	/	-0.9	18.0	/	/
COc1ccc(OC)c(-c2cc(C(=O)O)c3cc4ccccc4cc3n2)c1	/	6.3	55.0*	/	/
CC1CCCN(C(=O)CSc2nc3ccccc3n2CC(=O)N2CCOCC2)C1 (configuration not stated)	/	-9.3	5.1	/	/
COc1ccc2[nH]c(=O)c(C(c3nnnn3C3CCCCC3)N3CCC(C)CC3)cc2c1 (configuration not stated)	/	13.2	5.3	/	/
Cc1ccc2[nH]c(=O)c(C(c3nnnn3Cc3ccc(F)cc3)N3CCC(O)CC3)cc2c1 (configuration not stated)	/	-31.5	9.5	/	/
SMILES	ABCB1 block	EP2 mod	EP2 antag	ABCG2 block	RBBP9 inhibitor
O=C(c1cc2sccc2n1Cc1ccccc1)N1CCCCC1	/	43.1	9.5	/	/
O=C(c1ccco1)N1N=C(c2ccc(Cl)cc2)CC1(O)C(F)(F)F (configuration not stated)	0.0	60.5*	6.7	9.3	-5.7
CCN1/C(=C/c2ccc3ccccc3[n+]2C)Sc2cc(C)ccc21	/	-55.5	51.9*	/	/
Cc1nn(CC(=O)N(Cc2ccncc2)C2CC2)c(=O)c2cc3sccc3n12	/	9.5	/	/	/
CC(C)(C)C(=O)N1CCC[C@@H](Cn2nc(-c3cccs3)ccc2=O)C1	/	-32.1	2.5	/	/
Cc1ccc(C)c(/C(O)=C2/C(=O)C(=O)N(CCCN(C)C)C2c2ccncc2)c1 (configuration not stated)	/	-44.5	6.8	/	/
COC(=O)C1=NN(c2ccccc2)C2(S1)S/C(=C\c1ccccc1)C(=O)N2c1ccccc1 (configuration not stated)	1.8	11.1	12.5	15.6	6.7
O=c1c2c3c(sc2ncn1Cc1cccc(Cl)c1)CCCC3	/	-16.1	5.9	/	/
Cc1ccc(N=c2ssnc2Cl)cc1	-0.5	-46.9	134.3*	-2.1	-10.9
CC(C)(C)C(=O)[C@H]([C@@H](c1ccccc1)N1CCOCC1)N1CCOCC1	/	29.8	49.3*	/	/
O=C(c1cc2sccc2n1Cc1ccccc1)N1CCc2ccccc21	0.5	63.8*	7.9	2.7	-9.0
COc1ccccc1NC(=O)c1ccc(Br)o1	0.2	-11.3	12.6	3.0	8.7
O=C(Nc1cc(Cl)ccc1N1CCOCC1)c1cc2ccccc2oc1=O	/	6.2	15.7	/	/
Cc1nc2ccc([N+](=O)[O-])cc2[nH]1	0.4	-15.4	8.2	14.6	-9.1
CCCNc1nc2c(c(=O)n(C)c(=O)n2C)n1Cc1ccc(F)cc1	1.2	21.5	9.3	8.5	-3.7
Cc1cc(C(=O)NCC(=O)OCC(=O)N(C2CCCCC2)C2CCCCC2)ccc1[N+](=O)[O-]	1.9	63.1*	4.1	0.6	-7.0
COc1cc(NS(=O)(=O)c2ccc(NC(=S)NC(=O)c3sc4ccccc4c3Cl)cc2)nc(OC)n1	-2.2	-3.1	126.3*	-13.5	-6.9
CS(=O)(=O)c1ccccc1C(=O)Nc1nc2ccccc2[nH]1	/	-1.7	108.5*	/	-3.6
Cc1c(/C=C/c2nc(O)c([N+](=O)[O-])c(=O)[nH]2)c2ccccc2n1C	/	-13.7	11.1	/	/
Cc1ccc2[nH]c(=O)c(CN(Cc3ccccc3)Cc3nnnn3C3CCCCC3)cc2c1	/	44.5	13.0	/	/
Oc1ccc(O)cc1	/	-33.6	109.9*!	/	/
CC(C)C(=O)c1cn(CC(=O)N2CCCC2)c2ccccc12	/	12.1	8.1	/	/
CC(CO)(CO)N=Cc1cc(I)cc(I)c1O	/	39.1	44.1*	/	/
C/C(CCc1oc2c(Br)cc(Br)cc2c1-c1ccc(C)o1)=N\O	0.7	52.4	26.1	1.4	7.4
CCOC(=O)c1c(-c2ccc(OCC)cc2)csc1NC(C)=O	/	64.3*	8.2	/	/
O=C(COC(=O)[C@H](Cc1ccccc1)NC(=O)c1ccco1)NC(c1ccccc1)c1ccccc1	1.3	62.2*	11.1	6.6	-10.9
CCN1C(=O)/C(=C2\SC(=S)N(CCCOC)C2=O)c2ccccc21	0.2	39.3	5.2	1.5	-6.4
CCOc1ccc2[nH]c(=O)c(C(c3nnnn3C3CCCC3)N3CCCc4ccccc43)cc2c1 (configuration not stated)	/	73.7*	10.1	/	/
Nc1cc2c(nc3c4ccccc4c(N)cc3[n+]2-c2cccc3ccccc23)c2ccccc12 (tested in a mixture with another compound)	/	-9.3	54.4*	/	/
CCc1cc2cccc(C)c2nc1SCC(=O)N1CCN(C(=O)c2ccco2)CC1	1.0	-14.5	16.9	1.6	-4.5
